ChEMBL document CHEMBL5154945, “Discovery and Optimization of Pyrrolopyrimidine Derivatives as Selective Disruptors of the Perinucleolar Compartment, a Marker of Tumor Progression toward Metastasis” (J Med Chem, 2022)
Activity calls are given as the source filed them. The rule behind the calls is not given here.

How the values were obtained:
TK-10 = experiment: Anticancer activity against human TK-10 cells assessed as cell growth inhibition; assay type: functional, cell-based; details: dose 1-100 µM, DDE = dose-dependent effect
[1] = biological target: D(1B) dopamine receptor (Homo sapiens) (UniProt P21918); experiment: Binding affinity to D5 receptor (unknown origin) at 10000 nM by radioligand displacement assay relative to control
Chain of D(1B) dopamine receptor (Homo sapiens) (P21918 whole entry): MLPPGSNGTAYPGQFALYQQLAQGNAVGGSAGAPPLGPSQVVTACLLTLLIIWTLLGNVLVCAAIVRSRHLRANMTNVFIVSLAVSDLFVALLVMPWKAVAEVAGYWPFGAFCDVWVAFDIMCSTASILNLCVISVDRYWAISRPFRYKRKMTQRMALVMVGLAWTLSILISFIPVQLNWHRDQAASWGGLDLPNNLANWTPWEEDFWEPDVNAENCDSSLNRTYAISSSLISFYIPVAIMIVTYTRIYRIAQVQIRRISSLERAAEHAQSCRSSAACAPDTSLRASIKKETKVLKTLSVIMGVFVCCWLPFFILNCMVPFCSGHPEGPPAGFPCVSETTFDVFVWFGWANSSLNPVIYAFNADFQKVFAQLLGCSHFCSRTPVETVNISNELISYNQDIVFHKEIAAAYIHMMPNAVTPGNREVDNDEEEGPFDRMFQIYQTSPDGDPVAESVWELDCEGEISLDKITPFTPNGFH

NCI-H460 = experiment: Anticancer activity against human NCI-H460 cells assessed as cell growth inhibition; assay type: functional, cell-based; details: dose 1-100 µM, DDE = dose-dependent effect
PC-3M [2] = experiment: Antiproliferative activity against human PC-3M cells expressing PTB/GFP fusion protein assessed as reduction of nucleolar volume at 1 to 30 uM measured after 24 hrs by Nucleolar-id Green Detection based confocal microscopic analysis; assay type: functional, cell-based; details: dose 1-30 µM, DDE = dose-dependent effect
How it was run: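 PC-3M cells grown in RPMI 1640 with 10% FBS and penicillin/streptomycin, trypsinized at 70% confluence, and seeded at 2×10^5 cells/mL overnight at 37 °C, 5% CO₂. Medium replaced with compound or 1% DMSO for 24 h. Nucleoli stained with Nucleolar-ID Green and nuclei with Hoechst 33342, then imaged by confocal microscopy. Bright green objects in three images per condition normalized to nuclei count; vehicle set to 100.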

NCI/ADR-RES = experiment: Anticancer activity against human NCI/ADR-RES cells assessed as cell growth inhibition; assay type: functional, cell-based; details: dose 1-100 µM, DDE = dose-dependent effect
SR = experiment: Anticancer activity against human SR cells assessed as cell growth inhibition; assay type: functional, cell-based; details: dose 1-100 µM, DDE = dose-dependent effect
NCI-H226 = experiment: Anticancer activity against human NCI-H226 cells assessed as cell growth inhibition; assay type: functional, cell-based; details: dose 1-100 µM, DDE = dose-dependent effect
MDA-MB-231 = experiment: Anticancer activity against human MDA-MB-231 cells assessed as cell growth inhibition; assay type: functional, cell-based; details: dose 1-100 µM, DDE = dose-dependent effect
KM12 = experiment: Anticancer activity against human KM12 cells assessed as cell growth inhibition; assay type: functional, cell-based; details: dose 1-100 µM, DDE = dose-dependent effect
[3] = biological target: Histamine H2 receptor (Homo sapiens) (UniProt P25021); experiment: Binding affinity to H2 receptor (unknown origin) at 10000 nM by radioligand displacement assay relative to control
Chain of Histamine H2 receptor (Homo sapiens) (P25021 whole entry): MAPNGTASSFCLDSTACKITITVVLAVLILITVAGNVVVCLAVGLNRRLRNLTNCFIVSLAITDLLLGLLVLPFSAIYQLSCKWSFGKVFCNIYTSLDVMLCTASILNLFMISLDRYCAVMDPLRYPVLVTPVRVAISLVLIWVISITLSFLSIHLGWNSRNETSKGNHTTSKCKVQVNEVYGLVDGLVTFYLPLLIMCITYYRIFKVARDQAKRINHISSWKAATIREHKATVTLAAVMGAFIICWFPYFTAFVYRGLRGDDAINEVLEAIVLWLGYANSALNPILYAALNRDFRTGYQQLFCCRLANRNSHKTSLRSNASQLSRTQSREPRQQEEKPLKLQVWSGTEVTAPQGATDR

[4] = biological target: Alpha-2B adrenergic receptor (Homo sapiens) (UniProt P18089); experiment: Binding affinity to alpha2B receptor (unknown origin) at 10000 nM by radioligand displacement assay relative to control
Chain of Alpha-2B adrenergic receptor (Homo sapiens) (P18089 whole entry): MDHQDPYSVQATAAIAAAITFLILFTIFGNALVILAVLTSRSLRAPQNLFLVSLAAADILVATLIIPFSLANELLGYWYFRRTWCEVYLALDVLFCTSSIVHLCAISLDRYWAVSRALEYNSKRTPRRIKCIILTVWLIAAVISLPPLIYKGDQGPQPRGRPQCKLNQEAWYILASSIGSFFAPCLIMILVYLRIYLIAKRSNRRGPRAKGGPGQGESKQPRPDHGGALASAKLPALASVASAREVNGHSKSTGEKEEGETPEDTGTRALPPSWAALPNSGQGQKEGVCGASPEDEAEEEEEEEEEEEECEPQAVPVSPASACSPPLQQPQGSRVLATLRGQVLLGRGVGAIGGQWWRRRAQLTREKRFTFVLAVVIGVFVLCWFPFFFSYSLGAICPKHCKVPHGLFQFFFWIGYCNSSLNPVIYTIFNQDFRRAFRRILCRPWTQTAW

SK-MEL-28 = experiment: Anticancer activity against human SK-MEL-28 cells assessed as cell growth inhibition; assay type: functional, cell-based; details: dose 1-100 µM, DDE = dose-dependent effect
MDA-MB-468 = experiment: Anticancer activity against human MDA-MB-468 cells assessed as cell growth inhibition; assay type: functional, cell-based; details: dose 1-100 µM, DDE = dose-dependent effect
SK-OV-3 = experiment: Anticancer activity against human SK-OV-3 cells assessed as cell growth inhibition; assay type: functional, cell-based; details: dose 1-100 µM, DDE = dose-dependent effect
[5] = mouse, in vivo, ip, 50 mg/kg, 48 h
SF-268 = experiment: Anticancer activity against human SF-268 cells assessed as cell growth inhibition; assay type: functional, cell-based; details: dose 1-100 µM, DDE = dose-dependent effect
OVCAR-5 = experiment: Anticancer activity against human OVCAR-5 cells assessed as cell growth inhibition; assay type: functional, cell-based; details: dose 1-100 µM, DDE = dose-dependent effect
PC-3M [6] = experiment: Anticancer activity in human PC-3M cells expressing PTB/GFP fusion protein assessed as perinucleolar compartment disassembly and measured after 24 hrs by Hoechst 33342 staining based microscopic method; assay type: functional, cell-based
How it was run: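 Imaged by high-content microscopy. Nuclei with PNC spots ≥3 and >0 scored positive. PNC prevalence % = PNC-positive nuclei/total nuclei ×100, normalized to DMSO (0% activity) and 0% PNC (−100%). IC50 from concentration-response.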

OVCAR-8 = experiment: Anticancer activity against human OVCAR-8 cells assessed as cell growth inhibition; assay type: functional, cell-based; details: dose 1-100 µM, DDE = dose-dependent effect
[7] = biological target: 5-hydroxytryptamine receptor 1E (Homo sapiens) (UniProt P28566); experiment: Binding affinity to 5-HT1E receptor (unknown origin) at 10000 nM by radioligand displacement assay relative to control
Chain of 5-hydroxytryptamine receptor 1E (Homo sapiens) (P28566 whole entry): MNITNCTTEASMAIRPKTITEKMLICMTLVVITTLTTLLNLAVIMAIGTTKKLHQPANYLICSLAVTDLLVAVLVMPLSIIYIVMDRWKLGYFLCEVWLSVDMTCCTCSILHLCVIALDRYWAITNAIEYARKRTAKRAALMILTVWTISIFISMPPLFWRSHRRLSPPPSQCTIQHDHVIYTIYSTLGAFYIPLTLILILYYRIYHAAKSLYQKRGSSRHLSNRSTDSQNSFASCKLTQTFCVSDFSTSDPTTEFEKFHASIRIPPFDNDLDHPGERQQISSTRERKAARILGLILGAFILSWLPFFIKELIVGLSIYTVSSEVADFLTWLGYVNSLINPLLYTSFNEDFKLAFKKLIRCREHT

HCT-116 = experiment: Anticancer activity against human HCT-116 cells assessed as cell growth inhibition; assay type: functional, cell-based; details: dose 1-100 µM, DDE = dose-dependent effect
[8] = biological target: 5-hydroxytryptamine receptor 7 (Homo sapiens) (UniProt P34969); experiment: Binding affinity to 5-HT7 receptor (unknown origin) at 10000 nM by radioligand displacement assay relative to control
Chain of 5-hydroxytryptamine receptor 7 (Homo sapiens) (P34969 whole entry): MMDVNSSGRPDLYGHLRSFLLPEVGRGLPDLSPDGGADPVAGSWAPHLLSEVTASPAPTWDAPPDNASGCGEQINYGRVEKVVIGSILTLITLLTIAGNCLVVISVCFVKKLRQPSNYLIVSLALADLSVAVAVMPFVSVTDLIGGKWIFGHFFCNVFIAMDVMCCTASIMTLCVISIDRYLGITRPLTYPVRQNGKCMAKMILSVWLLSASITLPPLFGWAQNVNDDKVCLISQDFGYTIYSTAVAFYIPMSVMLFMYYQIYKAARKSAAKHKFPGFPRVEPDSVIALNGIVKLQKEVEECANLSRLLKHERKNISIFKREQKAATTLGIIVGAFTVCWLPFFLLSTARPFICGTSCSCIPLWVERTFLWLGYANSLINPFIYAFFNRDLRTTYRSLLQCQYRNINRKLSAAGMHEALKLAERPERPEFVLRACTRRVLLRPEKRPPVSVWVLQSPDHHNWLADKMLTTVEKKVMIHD

[9] = biological target: GABA-A receptor; anion channel (Homo sapiens) (UniProt P14867+P47870+P18507+P28472+P48169+Q99928+Q9UN88+P34903+O00591+O14764+Q8N1C3+P18505+P78334+P47869+P31644+Q16445); experiment: Binding affinity to GABAA receptor (unknown origin) at 10000 nM by radioligand displacement assay relative to control; assay type: protein-complex assay
UO-31 = experiment: Anticancer activity against human UO-31 cells assessed as cell growth inhibition; assay type: functional, cell-based; details: dose 1-100 µM, DDE = dose-dependent effect
PC-3M [10] = experiment: Antiproliferative activity against human PC-3M cells expressing PTB/GFP fusion protein assessed as cell growth inhibition at 0.1 to 10 uM and measured every four hrs for 130 hrs by IncuCyte zoom live cell analysis; assay type: functional, cell-based; details: dose 0.1-10 µM
How it was run: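 PC3M cells stably expressing GFP-PTB, grown in DMEM with 10% FBS and 1% penicillin/streptomycin, seeded at 1.25×10^4 cells/ml in 384-well plates and left overnight at 37 °C, 5% CO2. Compound added in DMEM to give 11 final concentrations from 10 nM to 20 μM. Brightfield images were taken every 4 h for about 130 h and scored as percent confluence.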

MCF7 = experiment: Anticancer activity against human MCF7 cells assessed as cell growth inhibition; assay type: functional, cell-based; details: dose 1-100 µM, DDE = dose-dependent effect
IGROV-1 = experiment: Anticancer activity against human IGROV-1 cells assessed as cell growth inhibition; assay type: functional, cell-based; details: dose 1-100 µM, DDE = dose-dependent effect
COLO 205 = experiment: Anticancer activity against human COLO 205 cells assessed as cell growth inhibition; assay type: functional, cell-based; details: dose 1-100 µM, DDE = dose-dependent effect
[11] = biological target: Beta-2 adrenergic receptor (Homo sapiens) (UniProt P07550); experiment: Binding affinity to beta2 receptor (unknown origin) at 10000 nM by radioligand displacement assay relative to control
Chain of Beta-2 adrenergic receptor (Homo sapiens) (P07550 whole entry, looked up): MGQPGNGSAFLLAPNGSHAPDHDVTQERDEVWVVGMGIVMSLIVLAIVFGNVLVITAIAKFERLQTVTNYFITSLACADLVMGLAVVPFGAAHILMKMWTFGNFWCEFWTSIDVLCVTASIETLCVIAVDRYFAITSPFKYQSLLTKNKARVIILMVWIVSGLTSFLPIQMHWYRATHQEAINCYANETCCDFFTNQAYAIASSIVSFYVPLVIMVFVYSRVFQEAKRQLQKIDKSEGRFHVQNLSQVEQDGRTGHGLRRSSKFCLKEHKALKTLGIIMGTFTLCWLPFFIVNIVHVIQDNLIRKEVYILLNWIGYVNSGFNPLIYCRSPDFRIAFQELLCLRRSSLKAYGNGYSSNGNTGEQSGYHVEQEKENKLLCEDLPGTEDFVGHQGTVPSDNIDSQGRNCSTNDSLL

ACHN = experiment: Anticancer activity against human ACHN cells assessed as cell growth inhibition; assay type: functional, cell-based; details: dose 1-100 µM, DDE = dose-dependent effect
[12] = mouse, in vivo, ip, 50 mg/kg, 48 h; remark: listed apart in the source
OVCAR-4 = experiment: Anticancer activity against human OVCAR-4 cells assessed as cell growth inhibition; assay type: functional, cell-based; details: dose 1-100 µM, DDE = dose-dependent effect
MOLT-4 = experiment: Anticancer activity against human MOLT-4 cells assessed as cell growth inhibition; assay type: functional, cell-based; details: dose 1-100 µM, DDE = dose-dependent effect
[13] = Microsomal stability in CD1 mouse liver microsomes assessed as half life measured upto 60 mins in presence of NADPH by LC-MS analysis; details: CD1, mouse, liver microsomes
[14] = biological target: Muscarinic acetylcholine receptor M3 (Homo sapiens) (UniProt P20309); experiment: Binding affinity to M3 receptor (unknown origin) at 10000 nM by radioligand displacement assay relative to control
Chain of Muscarinic acetylcholine receptor M3 (Homo sapiens) (P20309 whole entry, looked up): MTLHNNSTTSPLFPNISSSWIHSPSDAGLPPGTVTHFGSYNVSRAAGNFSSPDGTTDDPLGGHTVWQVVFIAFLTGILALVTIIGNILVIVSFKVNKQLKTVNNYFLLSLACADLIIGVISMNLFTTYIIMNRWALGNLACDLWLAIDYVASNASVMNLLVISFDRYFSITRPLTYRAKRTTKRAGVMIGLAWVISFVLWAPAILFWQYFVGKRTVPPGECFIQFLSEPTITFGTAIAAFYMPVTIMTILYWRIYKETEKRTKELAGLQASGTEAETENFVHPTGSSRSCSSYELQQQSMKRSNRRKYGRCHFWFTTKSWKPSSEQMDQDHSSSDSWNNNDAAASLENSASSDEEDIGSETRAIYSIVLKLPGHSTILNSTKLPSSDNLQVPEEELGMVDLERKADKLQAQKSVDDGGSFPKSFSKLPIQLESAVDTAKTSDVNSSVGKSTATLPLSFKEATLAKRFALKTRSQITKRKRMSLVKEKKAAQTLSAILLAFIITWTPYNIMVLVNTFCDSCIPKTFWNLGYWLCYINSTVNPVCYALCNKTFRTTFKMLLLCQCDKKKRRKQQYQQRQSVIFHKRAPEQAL

[15] = biological target: 5-hydroxytryptamine receptor 1A (Homo sapiens) (UniProt P08908); experiment: Binding affinity to 5-HT1A receptor (unknown origin) at 10000 nM by radioligand displacement assay relative to control
Chain of 5-hydroxytryptamine receptor 1A (Homo sapiens) (P08908 whole entry): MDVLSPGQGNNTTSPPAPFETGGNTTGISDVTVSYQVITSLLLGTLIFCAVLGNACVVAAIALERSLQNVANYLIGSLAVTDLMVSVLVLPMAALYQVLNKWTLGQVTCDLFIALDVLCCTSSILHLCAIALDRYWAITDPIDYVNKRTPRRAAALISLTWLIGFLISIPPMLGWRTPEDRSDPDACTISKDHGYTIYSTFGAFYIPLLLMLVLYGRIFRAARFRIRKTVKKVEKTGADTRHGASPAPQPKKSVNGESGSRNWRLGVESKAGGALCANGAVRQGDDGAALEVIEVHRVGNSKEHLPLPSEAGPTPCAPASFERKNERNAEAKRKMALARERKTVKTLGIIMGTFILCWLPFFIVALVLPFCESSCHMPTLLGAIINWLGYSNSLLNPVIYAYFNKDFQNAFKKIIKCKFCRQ

PC-3 = experiment: Anticancer activity against human PC-3 cells assessed as cell growth inhibition; assay type: functional, cell-based; details: dose 1-100 µM, DDE = dose-dependent effect
HCT-15 = experiment: Anticancer activity against human HCT-15 cells assessed as cell growth inhibition; assay type: functional, cell-based; details: dose 1-100 µM, DDE = dose-dependent effect
[16] = biological target: Alpha-2A adrenergic receptor (Homo sapiens) (UniProt P08913); experiment: Binding affinity to alpha2A receptor (unknown origin) at 10000 nM by radioligand displacement assay relative to control
Chain of Alpha-2A adrenergic receptor (Homo sapiens) (P08913 whole entry): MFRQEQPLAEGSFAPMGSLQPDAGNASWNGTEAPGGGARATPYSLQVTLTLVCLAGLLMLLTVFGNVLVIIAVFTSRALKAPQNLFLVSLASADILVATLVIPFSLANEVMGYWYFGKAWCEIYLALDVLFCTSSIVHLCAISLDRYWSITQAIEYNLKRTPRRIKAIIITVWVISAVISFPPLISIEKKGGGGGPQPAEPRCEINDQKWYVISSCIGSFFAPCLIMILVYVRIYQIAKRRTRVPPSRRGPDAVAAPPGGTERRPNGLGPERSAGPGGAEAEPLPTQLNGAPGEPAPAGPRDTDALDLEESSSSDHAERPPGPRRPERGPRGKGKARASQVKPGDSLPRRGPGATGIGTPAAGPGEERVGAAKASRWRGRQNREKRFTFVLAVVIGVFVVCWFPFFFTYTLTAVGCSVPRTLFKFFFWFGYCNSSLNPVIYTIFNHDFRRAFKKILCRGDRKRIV

N=c1c2c(-c3ccccc3)c(-c3ccccc3)n(Cc3ccccc3)c2ncn1[C@H]1CC[C@H](O)CC1 [ML-246]
Activity (TK-10): Dde | Activity [1]: < 50% | Activity (NCI-H460): Dde | Activity (PC-3M [2]): Dde | Activity (NCI/ADR-RES): Dde | Activity (SR): Dde | Activity (NCI-H226): Dde | Activity (MDA-MB-231): Dde | Activity (KM12): Dde | Activity [3]: < 50% | Activity [4]: < 50% | Activity (SK-MEL-28): Dde | Activity (MDA-MB-468): Dde | Activity (SK-OV-3): Dde | AUC [5]: 231.77 µM·h | Activity (SF-268): Dde | Activity (OVCAR-5): Dde | IC50 (PC-3M [6]; read-out: IC50): 0.2 µM | IC50 (PC-3M [6]; read-out: pIC50 (converted)): 0.178 µM | Activity (OVCAR-8): Dde | Activity [7]: < 50% | Activity (HCT-116): Dde | Activity [8]: < 50% | Activity [9]: < 50% | Activity (UO-31): Dde | Activity (PC-3M [10]): Active | Activity (MCF7): Dde | Activity (IGROV-1): Dde | Activity (COLO 205): Dde | Activity [11]: < 50% | Activity (ACHN): Dde | Tmax [12]: 0.5 h | Activity (OVCAR-4): Dde | Activity (MOLT-4): Dde | half-life at 1 h [13]: 2 h | Activity [14]: < 50% | Activity [15]: < 50% | Activity (PC-3): Dde | Activity (HCT-15): Dde | Activity [16]: < 50%
